One may read the T/C as the result in the treated group divided by that in the control group, in per cent.

Active and inactive are the calls of the source. The calls are words filed in the database; no cut-off is given here.

For one assay, the system named is Bacillus subtilis. Nature of the assay: Antibacterial activity against Bacillus subtilis. It is filed as functional, organism-based.
Turning to `CC[C@@]1(O)C[C@H](O[C@H]2C[C@H](OC(C)=O)[C@H](OC(C)=O)CO2)c2c(O)c3c(c(O)c2[C@H]1C(=O)OC)C(=O)c1cccc(O)c1C3=O`, the outcome was Active.

The subject of another assay is P388. Nature of the assay: Antitumor activity against mouse P388 cells allografted in CDF mouse assessed as tumor growth inhibition at 13 mg/kg/day relative to control. It is filed as functional. The gist of the method: (§1)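 P388 lymphatic leukemia carried in CDF mice, with compound given as a daily dose in mg/kg/day. Activity was read out as T/C, treated versus control. Route, vehicle and schedule length are not given.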
With `CC[C@@]1(O)C[C@H](O[C@H]2C[C@H](O)[C@H](O)CO2)c2c(O)c3c(c(O)c2[C@H]1C(=O)OC)C(=O)c1cccc(O)c1C3=O`, the T/C was 115%.

A further assay relates to Enterobacteria phage lambda. Briefly: Induction of lambda phage production in streptomycin-dependent lysogenic Escherichia coli W1709(lambda) assessed as ratio of plaques in treated culture to control. It is filed as functional.
In the case of `CC[C@@]1(O)C[C@H](O[C@@H]2OC[C@@H](OC(C)=O)[C@@H](OC(C)=O)[C@@H]2OC(C)=O)c2c(O)c3c(c(O)c2[C@H]1C(=O)OC)C(=O)c1cccc(O)c1C3=O`, the outcome was inactive.

On to `CC[C@@]1(O)C[C@H](O[C@@H]2O[C@@H](CO)[C@@H](O)[C@H]2O)c2c(O)c3c(c(O)c2[C@H]1C(=O)OC)C(=O)c1cccc(O)c1C3=O`, for which the result was inactive.

Regarding `CC[C@@]1(O)C[C@H](O[C@@H]2O[C@@H](C)[C@H](OC(C)=O)[C@@H](OC(C)=O)[C@H]2OC(C)=O)c2c(O)c3c(c(O)c2[C@H]1C(=O)OC)C(=O)c1cccc(O)c1C3=O`, the result was inactive.

Consider `CC[C@@]1(O)C[C@H](O[C@@H]2OC[C@H](OC(C)=O)[C@@H](OC(C)=O)[C@H]2OC(C)=O)c2c(O)c3c(c(O)c2[C@H]1C(=O)OC)C(=O)c1cccc(O)c1C3=O`, for which the outcome was inactive.

`CC[C@@]1(O)C[C@H](O[C@@H]2O[C@H](COC(=O)c3ccc([N+](=O)[O-])cc3)[C@H](OC(=O)c3ccc([N+](=O)[O-])cc3)[C@H]2OC(=O)c2ccc([N+](=O)[O-])cc2)c2c(O)c3c(c(O)c2[C@H]1C(=O)OC)C(=O)c1cccc(O)c1C3=O`: the outcome was inactive.

Regarding `CC[C@@]1(O)C[C@H](O[C@H]2C[C@H](OC(C)=O)[C@H](OC(C)=O)CO2)c2c(O)c3c(c(O)c2[C@H]1C(=O)OC)C(=O)c1cccc(O)c1C3=O`, the outcome was inactive.

Consider `CC[C@@]1(O)C[C@H](O[C@H]2C[C@H](O)[C@@H](O)[C@H](C)O2)c2c(O)c3c(c(O)c2[C@H]1C(=O)OC)C(=O)c1cccc(O)c1C3=O`, for which the result was inactive.

In the case of `CC[C@@]1(O)C[C@H](O[C@@H]2O[C@H](COC(=O)c3ccccc3)[C@@H](OC(=O)c3ccccc3)[C@H]2OC(=O)c2ccccc2)c2c(O)c3c(c(O)c2[C@H]1C(=O)OC)C(=O)c1cccc(O)c1C3=O`, the outcome was inactive.

Consider `CC[C@@]1(O)C[C@H](O[C@@H]2O[C@H](COC(C)=O)[C@@H](OC(C)=O)[C@H](OC(C)=O)[C@H]2OC(C)=O)c2c(O)c3c(c(O)c2[C@H]1C(=O)OC)C(=O)c1cccc(O)c1C3=O`, for which the outcome was inactive.

Consider `CC[C@@]1(O)C[C@H](O[C@@H]2O[C@H](COCc3ccccc3)[C@@H](OCc3ccccc3)[C@@H]2OCc2ccccc2)c2c(O)c3c(c(O)c2[C@H]1C(=O)OC)C(=O)c1cccc(O)c1C3=O`, for which the outcome was inactive.

For the compound `CC[C@@]1(O)C[C@H](O[C@@H]2O[C@H](CO)[C@@H](O)[C@H](O)[C@H]2O)c2c(O)c3c(c(O)c2[C@H]1C(=O)OC)C(=O)c1cccc(O)c1C3=O`, the outcome was inactive.

For the compound `CC[C@@]1(O)C[C@H](O[C@H]2C[C@H](O)[C@@H](CO)O2)c2c(O)c3c(c(O)c2[C@H]1C(=O)OC)C(=O)c1cccc(O)c1C3=O`, the result was inactive.

As to `CC[C@@]1(O)C[C@H](O[C@H]2C[C@H](OC(C)=O)[C@H](OC(C)=O)[C@H](C)O2)c2c(O)c3c(c(O)c2[C@H]1C(=O)OC)C(=O)c1cccc(O)c1C3=O`, the result was inactive.

With `CC[C@@]1(O)C[C@H](O[C@@H]2O[C@@H](C)[C@@H](OC(C)=O)[C@@H](OC(C)=O)[C@@H]2OC(C)=O)c2c(O)c3c(c(O)c2[C@H]1C(=O)OC)C(=O)c1cccc(O)c1C3=O`, the result was inactive.

Regarding `CC[C@@]1(O)C[C@H](O[C@H]2C[C@H](O)[C@H](O)[C@H](C)O2)c2c(O)c3c(c(O)c2[C@H]1C(=O)OC)C(=O)c1cccc(O)c1C3=O`, the result was inactive.

Take `CC[C@@]1(O)C[C@H](O[C@@H]2OC[C@@H](OC(C)=O)[C@H](OC(C)=O)[C@H]2OC(C)=O)c2c(O)c3c(c(O)c2[C@H]1C(=O)OC)C(=O)c1cccc(O)c1C3=O`: the result was inactive.

Turning to `CC[C@@]1(O)C[C@H](O[C@@H]2OC[C@@H](OC(C)=O)[C@@H](OC(C)=O)[C@H]2OC(C)=O)c2c(O)c3c(c(O)c2[C@H]1C(=O)OC)C(=O)c1cccc(O)c1C3=O`, the outcome was inactive.

With `CC[C@@]1(O)C[C@H](O[C@@H]2O[C@@H](C)[C@@H](O)[C@@H](O)[C@@H]2O)c2c(O)c3c(c(O)c2[C@H]1C(=O)OC)C(=O)c1cccc(O)c1C3=O`, the outcome was inactive.

Take `CC[C@@]1(O)C[C@H](O[C@@H]2OC[C@H](OC(C)=O)[C@H](OC(C)=O)[C@H]2OC(C)=O)c2c(O)c3c(c(O)c2[C@H]1C(=O)OC)C(=O)c1cccc(O)c1C3=O`: the result was inactive.

Consider `CC[C@@]1(O)C[C@H](O[C@@H]2O[C@@H](COC(=O)c3ccccc3)[C@@H](OC(=O)c3ccccc3)[C@H]2OC(=O)c2ccccc2)c2c(O)c3c(c(O)c2[C@H]1C(=O)OC)C(=O)c1cccc(O)c1C3=O`, for which the outcome was inactive.

For the compound `CC[C@@]1(O)C[C@H](O[C@H]2C[C@H](OC(C)=O)[C@@H](OC(C)=O)[C@H](C)O2)c2c(O)c3c(c(O)c2[C@H]1C(=O)OC)C(=O)c1cccc(O)c1C3=O`, the outcome was inactive.

Consider `CC[C@@]1(O)C[C@H](O[C@H]2C[C@H](OC(=O)c3ccc([N+](=O)[O-])cc3)[C@@H](COC(=O)c3ccc([N+](=O)[O-])cc3)O2)c2c(O)c3c(c(O)c2[C@H]1C(=O)OC)C(=O)c1cccc(O)c1C3=O`, for which the result was inactive.

Take `CC[C@@]1(O)C[C@H](O[C@H]2C[C@H](O)[C@H](O)CO2)c2c(O)c3c(c(O)c2[C@H]1C(=O)OC)C(=O)c1cccc(O)c1C3=O`: the result was inactive.

Consider `CC[C@@]1(O)C[C@H](O[C@@H]2O[C@H](CO)[C@H](O)[C@H]2O)c2c(O)c3c(c(O)c2[C@H]1C(=O)OC)C(=O)c1cccc(O)c1C3=O`, for which the result was inactive.

For `CC[C@@]1(O)C[C@H](O[C@@H]2OC[C@H](O)[C@H](O)[C@H]2O)c2c(O)c3c(c(O)c2[C@H]1C(=O)OC)C(=O)c1cccc(O)c1C3=O`, the outcome was inactive.

Regarding `CC[C@@]1(O)C[C@H](O[C@@H]2O[C@H](CO)[C@@H](O)[C@H]2O)c2c(O)c3c(c(O)c2[C@H]1C(=O)OC)C(=O)c1cccc(O)c1C3=O`, the result was inactive.

Another assay deals with P388. Nature of the assay: Antitumor activity against mouse P388 cells allografted in CDF mouse assessed as tumor growth inhibition at 64 mg/kg/day relative to control. It is filed as functional. Summed up:
as §1
On to `CC[C@@]1(O)C[C@H](O[C@H]2C[C@H](OC(C)=O)[C@H](OC(C)=O)CO2)c2c(O)c3c(c(O)c2[C@H]1C(=O)OC)C(=O)c1cccc(O)c1C3=O`, for which the T/C is 125%.

A further assay relates to P388. Nature of the assay: Antitumor activity against mouse P388 cells allografted in CDF mouse assessed as tumor growth inhibition at 32 to 128 mg/kg/day relative to control. The class given is functional. Summed up:
as §1
Regarding `CC[C@@]1(O)C[C@H](O[C@H]2C[C@H](OC(C)=O)[C@H](OC(C)=O)CO2)c2c(O)c3c(c(O)c2[C@H]1C(=O)OC)C(=O)c1cccc(O)c1C3=O`, the T/C amounted to 110%.

The next assay has as its system P388. Briefly: Antitumor activity against mouse P388 cells allografted in CDF mouse assessed as tumor growth inhibition at 18 mg/kg/day relative to control. It is filed as functional. Summed up:
as §1
Regarding `CC[C@@]1(O)C[C@H](O[C@H]2C[C@H](O)[C@H](O)[C@H](C)O2)c2c(O)c3c(c(O)c2[C@H]1C(=O)OC)C(=O)c1cccc(O)c1C3=O`, the T/C turned out to be 109%.

(Values after ChEMBL document CHEMBL3244092, “Synthesis of episilon-rhodomycinone glycosides” (1977).)
